Screens: PubChem BioAssay, several laboratories
Env fusion inh: HIV envelope-mediated fusion inhibition. HeLa-JRFL Env/CEM21 cell fusion, luciferase. inhibition, % at 12.3 µM. actives 1.1% (n = 360,000);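 active = mean replicate inhibition score of at least 50 and every replicate individually at or above 50; inconclusive = only one of the two criteria met; inactive = mean below 50 and not all replicates reaching 50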
PfHsp90 yeast 2: reduces growth (ATP signal) of yeast expressing P. falciparum Hsp90; S. cerevisiae expressing PfHsp90, BacTiter-Glo ATP, 48 h; yeast lacking PDR1 and PDR3 efflux regulators; inhibition, % at 9.4 µM; actives 0.32% (n = 310,000);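 active = every replicate shows inhibition above about 80%, whatever the replicate mean, limit read from the data; inconclusive = mean inhibition reaches the set limit but some replicate falls short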
Rtt109 Vps75: blocks Candida albicans Rtt109/Vps75 acetyltransferase activity | Q5AAJ8 | purified Rtt109/Vps75, ThioGlo CoA-SH fluorescence, 4 h | inhibition, % at 34.9 µM | actives 0.16% (n = 330,000) | AID 540336;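 active = inhibition of at least 50% in every replicate; inconclusive = best replicate reaches 50% inhibition but some replicates fall short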
Target sequence (Q5AAJ8 whole entry, looked up): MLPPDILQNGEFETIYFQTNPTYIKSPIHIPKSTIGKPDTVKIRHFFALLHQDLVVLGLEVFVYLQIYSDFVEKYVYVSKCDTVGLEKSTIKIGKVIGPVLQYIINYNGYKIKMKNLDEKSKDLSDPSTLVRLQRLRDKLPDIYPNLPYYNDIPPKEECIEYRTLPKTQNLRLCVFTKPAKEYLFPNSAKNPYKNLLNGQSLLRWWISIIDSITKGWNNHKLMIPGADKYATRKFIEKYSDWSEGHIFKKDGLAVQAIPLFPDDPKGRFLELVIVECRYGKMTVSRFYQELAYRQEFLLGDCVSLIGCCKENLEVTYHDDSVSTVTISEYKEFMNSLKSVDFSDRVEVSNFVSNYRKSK
PAX8 inh HTS: inhibitors of PAX8 transcriptional activity in RMG-I cells | AID 652154 | inhibition, % at 12.6 µM | RMG-I TPO-luciferase reporter, SteadyGlo, 24 h | actives 1.2% (n = 360,000);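 active = mean replicate inhibition at least 60% with every replicate also reaching 60%; inconclusive = only one of the two criteria is met; inactive = mean below 60% and not all replicates reaching 60%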;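 also: luciferase light reporting Pax8 driven TPO promoter activity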
Arr AP2 block: human beta-arrestin and AP2 interaction inhibition. inhibition, % at 10 µM. actives 0.31% (n = 340,000). AID 504490. FITC-arrestin peptide / GST-AP2 beads, flow cytometry; AP2 beta2 appendage carries R879A mutation;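 active = inhibition above a set limit, near 3 SD of compounds lacking own fluorescence, cut at about 54% in these data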
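Material – GST-tagged AP2 beta2-adaptin appendage (R879A) on 4 µm glutathione beads · Probe or stimulus – fluorescein-tagged arrestin peptide at 50 nM final · Timing – 12 min plus 1 h, RT · Detection – bead flow cytometry, FITC channel · Read-out basis – inhibition as reduced fluorescein signal on beads, percent · Medium – PBS plus Tween 20 (0.05%) and BSA (0.1%)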
N-glyco inh: blocks N-linked glycosylation in D54 reporter cells; reporter increase, % at 12.5 µM; actives 0.23% (n = 360,000); AID 588692; D54 ERlucT glycosylation luciferase reporter, 24 h; percent of 100 nM tunicamycin response;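 active = mean luciferase reporter signal, scaled so untreated is 0 and the glycosylation-blocking control 100, at or above a set limit in every replicate; inconclusive = mean reaches the limit but not every replicate does; inactive = mean below the limit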;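 also: luciferase carries N-glycosylation sites so blocking glycosylation raises the light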
A number is an active result; . = inactive; ? = inconclusive; / = not tested or not shown; [ ] = dose if it differs, or a comment. Most compounds without a hit are left out; they make up all but 2.3% or so of the library.

SMILES	Env fusion inh	PfHsp90 yeast 2	Rtt109 Vps75	PAX8 inh HTS	Arr AP2 block	N-glyco inh
COc1ccccc1N1CCN(C(=O)c2[nH]c(C(F)(F)F)nc2-c2ccccc2)CC1	.	/	/	.	/	.
O=C(CSC1=NC2(CCCCC2)N=C1c1ccccc1)Nc1ccc2c(c1)OCCO2	.	.	170	.	.	.
Cc1cccc(-n2c(O)c(/C=N/NC(=O)c3ccccc3Cl)c3ccccc3c2=O)n1	.	.	64	.	.	.
CCC(=O)N1C[C@@H](C)[C@@H](OC)CN(C)C(=O)c2cc(NS(=O)(=O)CC)ccc2OC[C@H]1C	.	/	/	.	/	/
O=C(c1ccccc1)c1ccc2ccccc2c1	/	.	.	.	.	.
COc1cccc(NC(=O)N(C)C[C@H]2Oc3cc(C#Cc4ccncc4)ccc3S(=O)(=O)N([C@H](C)CO)C[C@H]2C)c1	.	/	/	66	/	.
CCOC(=O)c1c(C)oc2c1c(C(c1cccnc1)N1CCOCC1)c(O)c1ccccc12 (stereo not drawn)	/	90.9	.	/	.	.
O=C(Nc1ccccc1)N1CCCCN2[C@@H](CO)[C@H](c3ccc(C#Cc4ccccc4)cc3)[C@@H]2C1	/	/	/	72	/	/
O=C1c2ccccc2C(=O)N1SC1CCCCC1	/	105.8	.	/	.	.
Cc1cccc(N2CCN(C(=O)C3CCCCC3)CC2)c1C	/	.	.	/	.	.
COc1ccc(-c2cc(=O)oc3c(O)c(O)ccc23)cc1	.	.	.	.	.	.
C[C@H](CO)N1C[C@H](C)[C@H](CN(C)Cc2ccc(C(=O)Nc3ccccc3N)cc2)Oc2ccc(N(C)C)cc2C1=O	.	/	/	76.1	/	/
CCOCCc1nnc(NC(=O)C(C)Oc2ccccc2)s1 (stereo not drawn)	.	/	.	.	.	.
CCS(=O)(=O)Nc1ccc2c(c1)C(=O)N(C)C[C@H](OC)[C@H](C)CN(C(=O)C1CC1)[C@@H](C)CO2	/	/	/	.	/	/
Cn1cc(-c2ccc(Cl)cc2)cc(C#N)c1=O	.	.	.	.	.	.
O=C(NC1CCCCC1)C(c1cccnc1)N(C(=O)CCl)c1ccccc1Cl (stereo not drawn)	.	.	.	101	.	.
O=C1Nc2cc(C(=O)NCCCN3CCCC3)ccc2S/C1=C/c1ccccc1F	.	.	.	.	.	.
COCC#Cc1ccc2c(c1)O[C@H](CN(C)C(=O)C1CC1)[C@H](C)CN([C@@H](C)CO)S2(=O)=O	.	/	/	/	/	/
COc1ccc(S(=O)(=O)Nc2ccc3c(c2)C(=O)N([C@H](C)CO)C[C@H](C)[C@@H](CN(C)S(=O)(=O)c2ccc(Cl)cc2)OCCCC[C@H](C)O3)cc1	.	/	/	78.5	/	/
COc1cccc2c1C(=O)c1c(O)c3c(c(O)c1C2=O)C[C@@](O)(C(=O)CO)C[C@@H]3O[C@H]1C[C@H](N)[C@@H](O)[C@H](C)O1	/	.	.	/	.	.
CN(C)c1ccc(NC(=O)CSc2nc(N)c(C(=O)Nc3ccc(N(C)C)cc3)s2)cc1	41	.	.	.	.	.
Cc1noc(C)c1NC(=O)Nc1cccc2c1O[C@H](CN(C)Cc1ccc(-c3ccccc3)cc1)[C@@H](C)CN([C@H](C)CO)C2=O	/	/	/	62	/	/
CCO[C@H]1OC(C(=O)N2CCCC2)=C[C@@H](c2ccc(Br)cc2)[C@@H]1CCCO	.	/	/	.	/	/
C[C@H](CO)N1C[C@H](C)[C@@H](CN(C)Cc2ccc(Oc3ccccc3)cc2)Oc2ccc(NC(=O)Nc3cccc4ccccc34)cc2C1=O	.	/	/	/	/	/
O=C(Nc1ccccc1O)c1csc2c1CCCC2	?	.	.	.	.	.
SMILES	Env fusion inh	PfHsp90 yeast 2	Rtt109 Vps75	PAX8 inh HTS	Arr AP2 block	N-glyco inh
Oc1ccc(CN2CCN(c3ccccc3)CC2)c2cccnc12	/	.	.	/	.	.
O=[N+]([O-])c1ccc(N=Nc2ccc(O)cc2O)cc1	.	.	.	81	.	.
O=C(Cc1ccc2cccnc2c1)c1ccc(O)cc1O	/	.	60	/	.	.
COc1ccc(S(=O)(=O)N(C)C[C@H]2OCCCC[C@H](C)Oc3ccc(NS(=O)(=O)c4ccc(Cl)cc4)cc3C(=O)N([C@@H](C)CO)C[C@@H]2C)cc1	/	/	/	.	/	/
COc1ccc(C2=NOC(Cn3nc(C(=O)NCc4cccc(Br)c4)cc3-c3ccccc3)C2)cc1 (stereo not drawn)	85	.	.	.	.	.
COc1ccc(C(=O)NC[C@H]2O[C@@H](n3cnc4c(N)ncnc43)[C@H](O)[C@@H]2O)cc1OC	.	/	/	.	/	.
CCOC(=O)c1[nH]c(C)c(C(=O)Nc2ccccc2C)c1C	.	.	.	.	.	.
O=C(CCN1CCCCC1)N[C@@H]1CC[C@@H](CCn2cc(-c3ccccc3)nn2)O[C@@H]1CO	74.9[16.7 µM]	/	/	.	/	/
COc1cc2ccc3c(CCN(C)C)cc(OC)c(OC)c3c2cc1OC	.	.	.	.	.	.
OC(Cn1cncn1)(c1ccccc1)c1ccccc1	.	92	.	.	.	.
O=C(NCCc1ccccc1)c1coc(=O)c(Br)c1	.	.	.	65	.	.
O=c1[nH]c(-c2ccccn2)nc(C(F)(F)F)c1Br	.	90	.	.	.	.
COc1cc2c(c(OC)c1OC)-c1ccc(OC)c(=O)cc1C(NC(C)=O)CC2 (stereo not drawn)	.	.	.	96	.	.
C[C@@H]1CN([C@@H](C)CO)C(=O)c2cccc(NC(=O)c3cnccn3)c2O[C@@H]1CN(C)Cc1ccc(Cl)c(Cl)c1	.	/	/	.	/	/
COc1ccc(/C=C2\CCCC3C2=NN(C(=O)c2ccco2)C3c2ccc(OC)c(OC)c2)cc1OC (stereo not drawn)	/	.	.	/	.	.
Cc1cc(N2CCN(C(=O)OC(C)(C)C)C[C@H]2C)ccc1N1CCS(=O)(=O)CC1	61.6	/	/	.	/	/
Cn1cnc([N+](=O)[O-])c1S(=O)(=O)c1cccc(Cl)c1	.	.	.	83	.	?
COc1ccc(S(=O)(=O)N(C)C)cc1NC(=O)Cc1ccc(S(=O)(=O)N2CCOCC2)s1	?	/	51	.	.	.
COC(=O)C[C@H]1C[C@@H]2c3cc(NC(=O)Nc4ccc(F)cc4)ccc3O[C@@H]2[C@H](CO)O1	.	/	/	.	/	/
COc1ccc(C(C)=O)cc1CC1(C)C(=O)Nc2ccc(-c3cccc(C(F)(F)F)c3)cc21 (stereo not drawn)	79	/	/	.	/	.
CCCC(=O)Nc1ccc2c(c1)C(=O)N(C)[C@@H]1CC[C@H](CC(=O)NCC3CC3)O[C@H]1CO2	/	/	/	.	/	/
CC[C@@]12C(=O)N(c3cccc(Cl)c3)C(=O)N1[C@H](c1cccc(C)c1)[C@@H]1C(=O)N(Cc3ccccc3)C(=O)[C@@H]12	.	.	.	.	.	.
